# According to publication PMC12238435 (EJNMMI Radiopharmacy and Chemistry, 2025):
# Read-outs that look alike come from different tables or passages of the source.
# Tests used:
# [1] = ref Dillemuth et al. [2025]; cited from earlier work
# [2] = tested on: intracranial BT12 glioblastoma xenografts; assay: PET imaging of mice with intracranial BT12 glioblastoma xenografts; type: in vivo, mouse; settings: for SUV in healthy brain: i.v.
# Summary of the method: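 Mice were imaged 21 days after intracranial BT12 inoculation, under 1–2% isoflurane on a heating pad. Non-contrast HRCT came first, then the tracer (4.70 ± 0.44 MBq, 0.10 ± 0.06 µg) i.v. via tail-vein cannula and 60-min dynamic list-mode PET. For blocking, the MCT1 inhibitor (1.1 mg/kg) was given i.v. 15 min before tracer. SUV was corrected for injected dose, body weight and tail/cannula residue; TBR was also derived. Data are mean ± SD, unpaired t-test.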
# [3] = tested on: monocarboxylate transporter 1 (MCT1); settings: AZD3965 1.1 mg/kg; same mouse model; ref Dillemuth et al. [2025]; cited from earlier work
# [4] = In vivo stability analysis; parameters: species or system mouse; settings: mice with BT12 glioblastoma, i.v.
# Summary of the method: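 After 60-min dynamic PET following tail-vein i.v. injection of the 18F-labelled peptide tracer, heparinized blood was centrifuged (2,100 × g, 5 min). Plasma was deproteinized with an equal volume of acetonitrile (14,000 × g, 3 min, RT), and fractions were gamma-counted. Protein-free plasma and acetonitrile-extracted brain homogenate were run on radio-HPLC (C18, 0.1% TFA water/acetonitrile, 12–80% B gradient). Peaks were assigned by reference retention times and co-injection.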
# [5] = Ex vivo biodistribution in mice with glioblastoma; parameters: species or system mouse; settings: no blocking, 60 min postinjection, gamma counting, mean, n=7 ([18F]FNA-N-CooP), n=4 ([18F]FNA)
# [6] = PET, glioblastoma mice, no blocking, mean ± SD, n = 4
# [7] = PET, no blocking, single mouse (one of two)
compound,measurement,setting,value
"O=C(O)c1ccc([18F])nc1 [[^18F]FNA, 6-[^18F]fluoronicotinic acid, reference compound]",in vivo stability,[1],stable in vivo
same,tumor-to-brain ratio (TBR),[2]; [6],1.51 ± 0.08
same,SUV in healthy brain,[2]; [6],0.59 ± 0.05
FB-CGLSGLGVA-NH2 [[^18F]FB-N-CooP],TBR,[2]; [7],1.28
same,tumor SUV,[2]; [7],0.16
Cc1[nH]nc(C(F)(F)F)c1Cc1sc2c(c1C(=O)N1C[C@](C)(O)CO1)c(=O)n(C)c(=O)n2C(C)C [AZD3965],reduction of glioblastoma uptake of [^18F]FNA,[3],76%
FNA-CGLSGLGVA-NH2 [[^18F]FNA-N-CooP],in vivo stability,[4],not stable in vivo
same,%ID/g Kidney,[5],8.88 ± 6.16 %ID/g
same,%ID/g Urine,[5],772.29 ± 373.58 %ID/g
same,"SUV in tumor, blocking with AZD3965","[2]; AZD3965 1.1 mg/kg i.v. 15 min before tracer, single mouse (one of two)",0.17
same,SUV in healthy brain,[2]; [6],0.11 ± 0.02
